ChEMBL document CHEMBL3045880, “Design and syntheses of novel N-(benzothiazol-5-yl)-4,5,6,7-tetrahydro-1H-isoindole-1,3(2H)-dione and N-(benzothiazol-5-yl)isoindoline-1,3-dione as potent protoporphyrinogen oxidase inhibitors” (J Agric Food Chem, 2011)

How the values were obtained:
[1] = system: Digitaria sanguinalis; assay: Herbicidal activity against Digitaria sanguinalis (hairy crabgrass) assessed as growth inhibition at 150 g/ha postemergence treatment measured after 15 days by Greenhouse test; assay type: functional; conditions: post-emergence, 360 h, read-out: GI
Procedure, shortened: (§1)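 Test compounds were made up as 100 g/L emulsifiable concentrates (DMF solvent, Tween-80 emulsifier) and diluted with water. About 20 seeds were sown 1–3 cm deep in clay soil (pH 6.5, 1.6% organic matter) in 9.5 cm pots, kept at 15–30 °C and 50% RH. Postemergence spray was applied to dicots at the 2-leaf stage and monocots at the 1-leaf stage. Controls were untreated and solvent-treated. Injury was scored visually at 15 days, with three replicates.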

[2] = system: Brassica juncea; assay: Herbicidal activity against Brassica juncea assessed as growth inhibition at 150 g/ha postemergence treatment measured after 15 days by Greenhouse test; assay type: functional; conditions: post-emergence, 360 h, read-out: GI; procedure, shortened: as §1
[3] = molecular target: T1, Protoporphyrinogen oxidase (Homo sapiens) (UniProt P50336); assay: Inhibition of Homo sapiens (human) recombinant protoporphyrinogen oxidase by fluorescence detection
T1 sequence (whole entry): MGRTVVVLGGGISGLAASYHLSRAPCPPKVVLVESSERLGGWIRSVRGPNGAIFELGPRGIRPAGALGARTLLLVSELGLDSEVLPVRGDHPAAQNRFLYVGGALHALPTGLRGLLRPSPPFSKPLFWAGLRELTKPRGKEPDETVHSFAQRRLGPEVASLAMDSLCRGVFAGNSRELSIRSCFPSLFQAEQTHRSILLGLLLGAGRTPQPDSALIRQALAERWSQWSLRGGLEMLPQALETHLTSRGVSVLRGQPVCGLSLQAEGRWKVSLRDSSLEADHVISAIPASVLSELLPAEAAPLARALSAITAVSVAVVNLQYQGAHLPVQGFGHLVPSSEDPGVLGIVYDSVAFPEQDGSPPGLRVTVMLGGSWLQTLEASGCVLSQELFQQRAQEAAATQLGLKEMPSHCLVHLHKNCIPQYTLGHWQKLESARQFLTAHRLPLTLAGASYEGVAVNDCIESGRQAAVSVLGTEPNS

[4] = system: Setaria faberi; assay: Herbicidal activity against Setaria faberi (Giant Foxtail) assessed as growth inhibition at 150 g/ha postemergence treatment measured after 15 days by Greenhouse test; assay type: functional; conditions: post-emergence, 360 h, read-out: GI; procedure, shortened: as §1
[5] = system: Amaranthus retroflexus; assay: Herbicidal activity against Amaranthus retroflexus assessed as growth inhibition at 150 g/ha postemergence treatment measured after 15 days by Greenhouse test; assay type: functional; conditions: post-emergence, 360 h, read-out: GI; procedure, shortened: as §1
[6] = system: Echinochloa crus-galli; assay: Herbicidal activity against Echinochloa crus-galli (barnyard grass) assessed as growth inhibition at 150 g/ha postemergence treatment measured after 15 days by Greenhouse test; assay type: functional; conditions: post-emergence, 360 h, read-out: GI; procedure, shortened: as §1
[7] = system: Eclipta prostrata; assay: Herbicidal activity against Eclipta prostrata assessed as growth inhibition at 150 g/ha postemergence treatment measured after 15 days by Greenhouse test; assay type: functional; conditions: post-emergence, 360 h, read-out: GI; procedure, shortened: as §1
[8] = system: Abutilon theophrasti; assay: Herbicidal activity against Abutilon theophrasti (velvetleaf) assessed as growth inhibition at 150 g/ha postemergence treatment measured after 15 days by Greenhouse test; assay type: functional; conditions: post-emergence, 360 h, read-out: GI; procedure, shortened: as §1
[9] = system: Setaria faberi; assay: Herbicidal activity against Setaria faberi (Giant Foxtail) assessed as growth inhibition at 37.5 g/ha postemergence treatment measured after 15 days by Greenhouse test; assay type: functional; conditions: post-emergence, 360 h, read-out: GI
Procedure, shortened: (§2)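 Postemergence greenhouse pot test. About 20 seeds per pot, sown 1-3 cm deep in clay soil (pH 6.5, 1.6% organic matter). Plants grown at 15-30 °C and 50% relative humidity. Compounds were made up as 100 g/L emulsifiable concentrates in DMF with Tween-80, then diluted in water. Dicots were sprayed at the 2-leaf stage and monocots at the 1-leaf stage. Controls were untreated and solvent-treated. Injury was scored visually after 15 days, three replicates per treatment.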

[10] = system: Digitaria sanguinalis; assay: Herbicidal activity against Digitaria sanguinalis (hairy crabgrass) assessed as growth inhibition at 75 g/ha postemergence treatment measured after 15 days by Greenhouse test; assay type: functional; conditions: post-emergence, 360 h, read-out: GI; procedure, shortened: as §2
[11] = system: Brassica juncea; assay: Herbicidal activity against Brassica juncea assessed as growth inhibition at 37.5 g/ha postemergence treatment measured after 15 days by Greenhouse test; assay type: functional; conditions: post-emergence, 360 h, read-out: GI; procedure, shortened: as §2
[12] = system: Abutilon theophrasti; assay: Herbicidal activity against Abutilon theophrasti (velvetleaf) assessed as growth inhibition at 75 g/ha postemergence treatment measured after 15 days by Greenhouse test; assay type: functional; conditions: post-emergence, 360 h, read-out: GI; procedure, shortened: as §2
[13] = system: Echinochloa crus-galli; assay: Herbicidal activity against Echinochloa crus-galli (barnyard grass) assessed as growth inhibition at 75 g/ha postemergence treatment measured after 15 days by Greenhouse test; assay type: functional; conditions: post-emergence, 360 h, read-out: GI; procedure, shortened: as §2
[14] = system: Abutilon theophrasti; assay: Herbicidal activity against Abutilon theophrasti (velvetleaf) assessed as growth inhibition at 37.5 g/ha postemergence treatment measured after 15 days by Greenhouse test; assay type: functional; conditions: post-emergence, 360 h, read-out: GI; procedure, shortened: as §2
[15] = system: Eclipta prostrata; assay: Herbicidal activity against Eclipta prostrata assessed as growth inhibition at 75 g/ha postemergence treatment measured after 15 days by Greenhouse test; assay type: functional; conditions: post-emergence, 360 h, read-out: GI; procedure, shortened: as §2
[16] = system: Echinochloa crus-galli; assay: Herbicidal activity against Echinochloa crus-galli (barnyard grass) assessed as growth inhibition at 37.5 g/ha postemergence treatment measured after 15 days by Greenhouse test; assay type: functional; conditions: post-emergence, 360 h, read-out: GI; procedure, shortened: as §2
[17] = system: Setaria faberi; assay: Herbicidal activity against Setaria faberi (Giant Foxtail) assessed as growth inhibition at 75 g/ha postemergence treatment measured after 15 days by Greenhouse test; assay type: functional; conditions: post-emergence, 360 h, read-out: GI; procedure, shortened: as §2
[18] = system: Digitaria sanguinalis; assay: Herbicidal activity against Digitaria sanguinalis (hairy crabgrass) assessed as growth inhibition at 37.5 g/ha postemergence treatment measured after 15 days by Greenhouse test; assay type: functional; conditions: post-emergence, 360 h, read-out: GI; procedure, shortened: as §2
[19] = system: Brassica juncea; assay: Herbicidal activity against Brassica juncea assessed as growth inhibition at 75 g/ha postemergence treatment measured after 15 days by Greenhouse test; assay type: functional; conditions: post-emergence, 360 h, read-out: GI; procedure, shortened: as §2
[20] = system: Eclipta prostrata; assay: Herbicidal activity against Eclipta prostrata assessed as growth inhibition at 37.5 g/ha postemergence treatment measured after 15 days by Greenhouse test; assay type: functional; conditions: post-emergence, 360 h, read-out: GI; procedure, shortened: as §2
[21] = system: Amaranthus retroflexus; assay: Herbicidal activity against Amaranthus retroflexus assessed as growth inhibition at 75 g/ha postemergence treatment measured after 15 days by Greenhouse test; assay type: functional; conditions: post-emergence, 360 h, read-out: GI; procedure, shortened: as §2
[22] = system: Amaranthus retroflexus; assay: Herbicidal activity against Amaranthus retroflexus assessed as growth inhibition at 37.5 g/ha postemergence treatment measured after 15 days by Greenhouse test; assay type: functional; conditions: post-emergence, 360 h, read-out: GI; procedure, shortened: as §2

Ki [3]	Compound	inhibition of growth at 150 g/ha [1]	inhibition of growth at 150 g/ha [2]	inhibition of growth at 150 g/ha [4]	inhibition of growth at 150 g/ha [5]	inhibition of growth at 150 g/ha [6]	inhibition of growth at 150 g/ha [7]	further results
210 nM	CC(C)OC(=O)CSc1nc2cc(N3C(=O)C4=C(CCCC4)C3=O)c(F)cc2s1	60%	60%	50%	80%	60%	80%	
1500 nM	CC(C)OC(=O)CSc1nc2cc(N3C(=O)c4ccccc4C3=O)c(F)cc2s1	< 50%		< 50%	80%	< 50%	60%	inhibition of growth at 150 g/ha [8]: 80%
470 nM	CCOC(=O)Sc1nc2cc(N3C(=O)C4=C(CCCC4)C3=O)c(Cl)cc2s1	< 50%	< 50%	< 50%	50%	< 50%	50%	
290 nM	CCOC(=O)C(C)Sc1nc2cc(N3C(=O)C4=C(CCCC4)C3=O)c(F)cc2s1 (stereo unspecified)	60%	80%	60%	80%	60%	80%	
800 nM	CCOC(=O)C(C)Sc1nc2cc(N3C(=O)C4=C(CCCC4)C3=O)c(Cl)cc2s1 (stereo unspecified)	< 50%	< 50%	< 50%	60%	< 50%	60%	
1660 nM	CCOC(=O)CSc1nc2cc(N3C(=O)C4=C(CCCC4)C3=O)c(Cl)cc2s1	< 50%	< 50%	< 50%	80%	< 50%	60%	
1240 nM	CCCOC(=O)CSc1nc2cc(N3C(=O)c4ccccc4C3=O)c(F)cc2s1	< 50%		50%	80%	< 50%		inhibition of growth at 150 g/ha [8]: 80%
3760 nM	CCOC(=O)CCSc1nc2cc(N3C(=O)c4ccccc4C3=O)c(Cl)cc2s1							
510 nM	CCOC(=O)Sc1nc2cc(N3C(=O)c4ccccc4C3=O)c(F)cc2s1	< 50%		< 50%	80%	< 50%	80%	inhibition of growth at 150 g/ha [8]: 80%
320 nM	CCOC(=O)CCSc1nc2cc(N3C(=O)C4=C(CCCC4)C3=O)c(Cl)cc2s1	< 50%	60%	< 50%	60%	< 50%	60%	
1220 nM	COC(=O)CSc1nc2cc(N3C(=O)C4=C(CCCC4)C3=O)c(F)cc2s1	60%	80%	60%	80%	60%	80%	inhibition of growth at 37.5 g/ha [9]: < 50%; inhibition of growth at 75 g/ha [10]: 50%; inhibition of growth at 37.5 g/ha [11]: 50%; inhibition of growth at 75 g/ha [12]: 80%; inhibition of growth at 75 g/ha [13]: 50%; inhibition of growth at 37.5 g/ha [14]: 80%; inhibition of growth at 75 g/ha [15]: 80%; inhibition of growth at 37.5 g/ha [16]: < 50%; inhibition of growth at 75 g/ha [17]: < 50%; inhibition of growth at 37.5 g/ha [18]: < 50%; inhibition of growth at 75 g/ha [19]: 50%; inhibition of growth at 37.5 g/ha [20]: 80%; inhibition of growth at 75 g/ha [21]: 80%; inhibition of growth at 37.5 g/ha [22]: 80%
1660 nM	CCOC(=O)C(C)(C)Sc1nc2cc(N3C(=O)C4=C(CCCC4)C3=O)c(Cl)cc2s1	< 50%	< 50%	< 50%	80%	< 50%	60%	
